Values joined by “and” are separate entries in the source; they are usually repeats but may differ in a detail not shown here. Equal entries are not always repeated.
Legend:
Rattus norvegicus [1] = assay: Maximum inhibitory effect on Angiotensin I induced pressor responses in anesthetized normotensive rats with 10 ug/kg dose of compound given intra venously; type: functional
Rattus norvegicus [2] = assay: Maximum inhibitory effect of on Angiotensin I induced pressor responses in anesthetized normotensive rats with 0.2 mg/Kg dose of compound given perorally; type: functional; conditions: po
Summary of the method: (§1)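 Male Wistar slc rats, 300-400 g, anesthetized, fasted 18-20 h. Drug given orally in distilled water once a constant angiotensin I pressor rise was confirmed. […] ID50 from a linear regression curve. Maximum inhibition reported.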

Rattus norvegicus [3] = assay: Maximum inhibitory effect of on Angiotensin I induced pressor responses in anesthetized normotensive rats with 1.0 mg/Kg dose of compound given perorally; type: functional; conditions: po; summary of the method: as §1
Rattus norvegicus [4] = species on record: Rattus norvegicus; assay: Change in systolic blood pressure; type: functional, Artery
Summary of the method: (§2)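 Male NCrj SHRs, 18-22 weeks old, about 350 g, baseline systolic pressure 180-200 mmHg, fasted 18-20 h. Drug given orally in distilled water at 1, 2, 5 or 10 mg/kg; vehicle 4 mL/kg. Systolic pressure by tail plethysmograph. Initial value, maximum, time of maximum, change and duration of significant fall recorded; mean ± SE.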

Rattus norvegicus [5] = species on record: Rattus norvegicus; assay: The duration time of the hypotensive effect showing statistically significant difference from initial value was determined; type: functional; summary of the method: as §2
Rattus norvegicus [6] = assay: Maximum inhibitory effect of on Angiotensin I induced pressor responses in anesthetized normotensive rats with 0.5 mg/Kg dose of compound given perorally; type: functional; conditions: po; summary of the method: as §1
Rattus norvegicus [7] = assay: Initial systolic blood pressure in spontaneously hypertensive rats after administration of 10 mg/kg of compound perorally; type: functional, Artery; conditions: route oral; summary of the method: as §2
Rattus norvegicus [8] = assay: Initial systolic blood pressure in spontaneously hypertensive rats after administration of 1 mg/kg of compound perorally; type: functional, Artery; conditions: route oral; summary of the method: as §2
Rattus norvegicus [9] = assay: Initial systolic blood pressure in spontaneously hypertensive rats after administration of 2 mg/kg of compound perorally; type: functional, Artery; conditions: route oral; summary of the method: as §2
Rattus norvegicus [10] = assay: Initial systolic blood pressure in spontaneously hypertensive rats after administration of 5 mg/kg of compound perorally; type: functional, Artery; conditions: route oral; summary of the method: as §2
Rattus norvegicus [11] = assay: The time required for the maximal fall in blood pressure after administration of the compound; type: functional; summary of the method: as §2
Rattus norvegicus [12] = species on record: Rattus norvegicus; assay: Inhibitory effect of on Angiotensin I induced pressor responses in normotensive rats when given perorally; type: functional; conditions: po, read-out: ID50 (the source's name); summary of the method: as §1
Rattus norvegicus [13] = assay: Maximum inhibitory effect on Angiotensin I induced pressor responses in anesthetized normotensive rats with 10 ug/kg dose of compound given intravenously; type: functional; conditions: iv
Rattus norvegicus [14] = assay: Maximum inhibitory effect on Angiotensin I induced pressor responses in anesthetized normotensive rats with 0.2 mg/Kg dose of compound given perorally; type: functional; conditions: po; summary of the method: as §1
Rattus norvegicus [15] = assay: Maximum inhibitory effect on Angiotensin I induced pressor responses in anesthetized normotensive rats with 0.5 mg/Kg dose of compound given perorally; type: functional; conditions: po; summary of the method: as §1
Rattus norvegicus [16] = assay: Maximum inhibitory effect on Angiotensin I induced pressor responses in anesthetized normotensive rats with 1.0 mg/Kg dose of compound given perorally; type: functional; conditions: po; summary of the method: as §1
Rattus norvegicus [17] = species on record: Rattus norvegicus; assay: Inhibitory effect on Angiotensin I induced pressor responses in normotensive rats when given perorally; type: functional; conditions: po, read-out: ID50 (the source's name); summary of the method: as §1
Rattus norvegicus [18] = assay: Maximum effect on systolic blood pressure in spontaneously hypertensive rats after administration of 10 mg/kg of compound perorally; type: functional, Artery; conditions: route oral; summary of the method: as §2
Rattus norvegicus [19] = assay: Maximum effect on systolic blood pressure in spontaneously hypertensive rats after administration of 1 mg/kg of compound perorally; type: functional, Artery; conditions: route oral; summary of the method: as §2
Rattus norvegicus [20] = assay: Maximum effect on systolic blood pressure in spontaneously hypertensive rats after administration of 2 mg/kg of compound perorally; type: functional, Artery; conditions: route oral; summary of the method: as §2
Rattus norvegicus [21] = assay: Maximum effect on systolic blood pressure in spontaneously hypertensive rats after administration of 5 mg/kg of compound perorally; type: functional, Artery; conditions: route oral; summary of the method: as §2

In the case of `C[C@H](N[C@@H](CCc1ccccc1)C(=O)O)C(=O)N1C(=O)N(C)C[C@H]1C(=O)O`, the inhibition in vivo at 0.01 mg/kg (Rattus norvegicus [1]) is reported as 62.4%, the inhibition in vivo at 0.2 mg/kg (Rattus norvegicus [2]) is reported as -7.2% and the inhibition in vivo at 1 mg/kg (Rattus norvegicus [3]) is reported as 26.3%.
`CCCCCCCC[C@H](N[C@@H](C)C(=O)N1C(=O)N(C)C[C@H]1C(=O)O)C(=O)O` showed an inhibition in vivo at 0.01 mg/kg (Rattus norvegicus [1]) of 53.4% and an inhibition in vivo at 1 mg/kg (Rattus norvegicus [3]) of 18.4%.
`C[C@H](N[C@@H](CCc1ccccc1)C(=O)O)C(=O)N1C(=O)N(Cc2ccccc2)C[C@H]1C(=O)O` gave an inhibition in vivo at 0.01 mg/kg (Rattus norvegicus [1]) of 39%.
In the case of `CCOC(=O)[C@H](CCc1ccccc1)N[C@@H](C)C(=O)N1C(=O)N(C)C[C@H]1C(=O)O`, the Change (Rattus norvegicus [4]) is reported as -25 [middle of 4 runs], the Duration (Rattus norvegicus [5]) is reported as over 9 h and the inhibition in vivo at 0.2 mg/kg (Rattus norvegicus [2]) is reported as 52%. For the same compound, the inhibition in vivo at 0.5 mg/kg (Rattus norvegicus [6]) was 62.7%, the Systolic blood pressure (Rattus norvegicus [7]) was 192 mmHg and the Systolic blood pressure (Rattus norvegicus [8]; 1 mg/kg) was 190 mmHg and 190.8 mmHg. The Systolic blood pressure (Rattus norvegicus [9]; 2 mg/kg) was 165.8 mmHg and 192.5 mmHg, the Systolic blood pressure (Rattus norvegicus [10]; 5 mg/kg) was 191.4 mmHg and 164.3 mmHg and the Time (Rattus norvegicus [11]) was 3 h and 6 h. For the same compound, the ED50 (Rattus norvegicus [12]) was 0.24 mg/kg.
`CCCCCCCC[C@H](N[C@@H](C)C(=O)N1C(=O)N(C)C[C@H]1C(=O)O)C(=O)OCC` gave an inhibition in vivo at 1 mg/kg (Rattus norvegicus [3]) of 56.2%.
In the case of `C[C@H](N[C@@H](CCc1ccccc1)C(=O)O)C(=O)N1CCC[C@H]1C(=O)O` [ENALAPRILAT ANHYDROUS], the inhibition in vivo at 0.01 mg/kg (Rattus norvegicus [13]) is reported as 54.5%.
With `CCCCCCCC[C@H](N[C@@H](C)C(=O)N1C(=O)N(Cc2ccccc2)C[C@H]1C(=O)O)C(=O)O` the inhibition in vivo at 0.01 mg/kg (Rattus norvegicus [1]) was 41%.
In the case of `CCOC(=O)[C@H](CCc1ccccc1)N[C@@H](C)C(=O)N1CCC[C@H]1C(=O)O`, the Change (Rattus norvegicus [4]) is reported as -23.3 [middle of 4 runs], the Duration (Rattus norvegicus [5]) is reported as over 9 h and the inhibition in vivo at 0.2 mg/kg (Rattus norvegicus [14]) is reported as 42.9%. The inhibition in vivo at 0.5 mg/kg (Rattus norvegicus [15]) was 50.5%, the inhibition in vivo at 1 mg/kg (Rattus norvegicus [16]) was 69.8% and the ED50 (Rattus norvegicus [17]) was 0.3 mg/kg. For the same compound, the Systolic blood pressure (Rattus norvegicus [7]) was 193.3 mmHg, the Systolic blood pressure (Rattus norvegicus [8]) was 190.8 mmHg and the Systolic blood pressure (Rattus norvegicus [9]) was 192.9 mmHg. For the same compound, the Systolic blood pressure (Rattus norvegicus [10]) was 190 mmHg, the Systolic blood pressure (Rattus norvegicus [18]) was 165 mmHg and the Systolic blood pressure (Rattus norvegicus [19]) was 178.3 mmHg. The Time (Rattus norvegicus [11]) was 3 h and 6 h, the Systolic blood pressure (Rattus norvegicus [20]) was 168.6 mmHg and the Systolic blood pressure (Rattus norvegicus [21]) was 166.7 mmHg.
